Target: Tissue factor (Homo sapiens, UniProt P13726)
Test: Inhibition of tissue factor procoagulant activity in LPS-stimulated human THP1 cells preincubated for 1 hr before LPS addition measured after 5 hrs
Type: cell-based, THP-1
Procedure, shortened: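 THP-1 cells grown in RPMI-1640 with 10% heat-inactivated FCS, 37 °C, 5% CO2. Cells at 1 × 10⁶/mL pretreated 1 h with compound or 0.1% DMSO vehicle, then given 500 ng/mL LPS for 5 h. Cells were pelleted, resuspended, frozen/thawed three times, and the lysate incubated with prothrombin complex plus CaCl₂ (pH 7.3) 15 min at 37 °C. Factor Xa chromogenic substrate (0.5 mM) with EDTA was added and A405 read.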

Tissue factor, sequence (P13726 whole entry): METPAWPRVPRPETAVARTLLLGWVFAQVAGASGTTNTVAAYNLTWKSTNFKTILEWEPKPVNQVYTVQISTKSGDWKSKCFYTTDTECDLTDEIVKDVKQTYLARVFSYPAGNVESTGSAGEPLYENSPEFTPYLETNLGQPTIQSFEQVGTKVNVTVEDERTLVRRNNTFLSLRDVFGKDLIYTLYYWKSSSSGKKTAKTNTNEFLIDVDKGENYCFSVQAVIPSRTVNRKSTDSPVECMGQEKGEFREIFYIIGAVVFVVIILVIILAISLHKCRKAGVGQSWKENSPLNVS

IC50: 105 nM
Structure (SMILES): COc1cc2c(cc1O)[C@@H]1Cc3ccc(O)c(OC)c3CN1CC2 [STEPHOLIDINE]

Reference: ChEMBL document CHEMBL2311485, “Chemical and microbial semi-synthesis of tetrahydroprotoberberines as inhibitors on tissue factor procoagulant activity” (Bioorg Med Chem, 2013)
